Laboratory results published in ChEMBL document CHEMBL1955828, “Anti-mycobacterial activities of some cationic and anionic calix[4]arene derivatives” (Bioorg Med Chem, 2012).
In brackets after ≈: the same amount, converted by molar mass.

Columns and labels:
[1] = tested on: Mycobacterium tuberculosis; test: Antimycobacterial activity against Mycobacterium tuberculosis H37Rv after 6 days by MTT assay; assay type: functional, organism-based; settings: 144 h
Procedure, shortened: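 Twofold serial compound dilutions in Middlebrook 7H9 broth were inoculated with bacterial suspension in 7H9 (H37Rv, or INH-resistant MYC5165) and incubated 6 days. MTT (1 mg/mL) was then added, followed by 1 more day of incubation, solubilisation buffer, and OD read at 570 nm. MIC was the lowest concentration inhibiting growth relative to untreated bacilli, and IC50 was also determined.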

[2] = tested on: Mycobacterium tuberculosis; test: Antimycobacterial activity against Mycobacterium tuberculosis H37Rv at 1 uM after 6 days by MTT assay; assay type: functional; settings: 144 h, read-out: GI
[3] = tested on: Mycobacterium tuberculosis; test: Antimycobacterial activity against Mycobacterium tuberculosis H37Rv at 10 uM after 6 days by MTT assay; assay type: functional; settings: 144 h, read-out: GI
[4] = tested on: Escherichia coli; test: Antibacterial activity against Escherichia coli ATCC 25922 by microdilution method; assay type: functional
[5] = tested on: Pseudomonas aeruginosa; test: Antibacterial activity against Pseudomonas aeruginosa ATCC 27853 by microdilution method; assay type: functional
[6] = tested on: Staphylococcus aureus; test: Antibacterial activity against Staphylococcus aureus ATCC 25923 by microdilution method; assay type: functional
[7] = tested on: Enterococcus faecalis; test: Antibacterial activity against Enterococcus faecalis ATCC 29212 by microdilution method; assay type: functional
[8] = Cytotoxicity against human MRC5 cells by MTT assay; assay type: cell-based

SMILES | MIC [1] [µM] | inhibition of growth at 1 µM [2] [%] | inhibition of growth at 10 µM [3] [%] | further results
Cc1ccnc(-c2cc(C)ccn2)c1 | 136 (≈ 25 µg/mL) |  |  | 
Cc1cccc(-c2cccc(COc3c4cc(S(=O)(=O)O)cc3Cc3cc(S(=O)(=O)O)cc(c3O)Cc3cc(S(=O)(=O)O)cc(c3OCc3cccc(-c5cccc(C)n5)n3)Cc3cc(S(=O)(=O)O)cc(c3O)C4)n2)n1 | > 50 |  |  | 
Cc1csc(-c2nc(COc3c4cc(S(=O)(=O)O)cc3Cc3cc(S(=O)(=O)O)cc(c3O)Cc3cc(S(=O)(=O)O)cc(c3OCc3csc(-c5nc(C)cs5)n3)Cc3cc(S(=O)(=O)O)cc(c3O)C4)cs2)n1 | > 50 |  |  | 
Cc1cccc(-c2cccc(COc3c4cc(CC(=O)O)cc3Cc3cc(CC(=O)O)cc(c3O)Cc3cc(CC(=O)O)cc(c3OCc3cccc(-c5cccc(C)n5)n3)Cc3cc(CC(=O)O)cc(c3O)C4)n2)n1 | > 50 |  |  | 
Cc1cccc(-c2cccc(COc3c4cc(CP(=O)(O)O)cc3Cc3cc(CP(=O)(O)O)cc(c3O)Cc3cc(CP(=O)(O)O)cc(c3OCc3cccc(-c5cccc(C)n5)n3)Cc3cc(CP(=O)(O)O)cc(c3O)C4)n2)n1 | 50 (≈ 58.2 µg/mL) |  |  | IC50 [1]: 12.4 µM
NCCc1cc2c(O)c(c1)Cc1cc(CCN)cc(c1O)Cc1cc(CCN)cc(c1O)Cc1cc(CCN)cc(c1O)C2 | 3.2 (≈ 1.91 µg/mL) | 27 | 76 | IC50 [1]: 0.4 µM
Cc1cccc(-c2cccc(COc3c4cc(CCN)cc3Cc3cc(CCN)cc(c3O)Cc3cc(CCN)cc(c3OCc3cccc(-c5cccc(C)n5)n3)Cc3cc(CCN)cc(c3O)C4)n2)n1 |  | 7 | 0 | 
Cc1csc(-c2nc(COc3c4cc(CCN)cc3Cc3cc(CCN)cc(c3O)Cc3cc(CCN)cc(c3OCc3csc(-c5nc(C)cs5)n3)Cc3cc(CCN)cc(c3O)C4)cs2)n1 |  | 25 | 19 | 
Cc1ccc(-c2ccc(COc3c4cc(CCN)cc3Cc3cc(CCN)cc(c3O)Cc3cc(CCN)cc(c3OCc3ccc(-c5ccc(C)cn5)nc3)Cc3cc(CCN)cc(c3O)C4)cn2)nc1 | 0.8 (≈ 0.769 µg/mL) | 63 | 81 | IC50 [1]: 0.2 µM
Cc1cccc(-c2cccc(COc3c4cc(CCNC(=N)N)cc3Cc3cc(CCNC(=N)N)cc(c3O)Cc3cc(CCNC(=N)N)cc(c3OCc3cccc(-c5cccc(C)n5)n3)Cc3cc(CCNC(=N)N)cc(c3O)C4)n2)n1.O=C(O)C(F)(F)F |  | 7 | 10 | MIC [4]: 4 µg/mL; MIC [5]: 4 µg/mL; MIC [6]: 4 µg/mL; MIC [7]: 4 µg/mL
Cc1ccc(-c2ccc(COc3c4cc(CCNC(=N)N)cc3Cc3cc(CCNC(=N)N)cc(c3O)Cc3cc(CCNC(=N)N)cc(c3OCc3ccc(-c5ccc(C)cn5)nc3)Cc3cc(CCNC(=N)N)cc(c3O)C4)cn2)nc1.O=C(O)C(F)(F)F | 0.8 | 62 | 98 | IC50 [1]: 0.05 µM; CC50 [8]: 128 µg/mL; MIC [4]: 4 µg/mL; MIC [5]: 4 µg/mL; MIC [6]: 4 µg/mL; MIC [7]: 4 µg/mL
Cc1csc(-c2nc(COc3c4cc(CCNC(=N)N)cc3Cc3cc(CCNC(=N)N)cc(c3O)Cc3cc(CCNC(=N)N)cc(c3OCc3csc(-c5nc(C)cs5)n3)Cc3cc(CCNC(=N)N)cc(c3O)C4)cs2)n1.O=C(O)C(F)(F)F | 1.6 | 54 | 90 | IC50 [1]: 0.4 µM; CC50 [8]: 16 µg/mL; MIC [4]: 4 µg/mL; MIC [5]: 4 µg/mL; MIC [6]: 4 µg/mL; MIC [7]: 4 µg/mL
N=C(N)NCCc1cc2c(O)c(c1)Cc1cc(CCNC(=N)N)cc(c1O)Cc1cc(CCNC(=N)N)cc(c1O)Cc1cc(CCNC(=N)N)cc(c1O)C2.O=C(O)C(F)(F)F | 0.8 | 73 | 97 | IC50 [1]: 0.25 µM; CC50 [8]: 256 µg/mL; MIC [4]: 4 µg/mL; MIC [5]: 4 µg/mL; MIC [6]: 4 µg/mL; MIC [7]: 4 µg/mL
O=C(O)Cc1cc2c(O)c(c1)Cc1cc(CC(=O)O)cc(c1O)Cc1cc(CC(=O)O)cc(c1O)Cc1cc(CC(=O)O)cc(c1O)C2 |  | 0 | 7 | 
O=P(O)(O)Cc1cc2c(O)c(c1)Cc1cc(CP(=O)(O)O)cc(c1O)Cc1cc(CP(=O)(O)O)cc(c1O)Cc1cc(CP(=O)(O)O)cc(c1O)C2 |  | 0 | 5 | 
O=S(=O)(O)c1cc2c(O)c(c1)Cc1cc(S(=O)(=O)O)cc(c1O)Cc1cc(S(=O)(=O)O)cc(c1O)Cc1cc(S(=O)(=O)O)cc(c1O)C2 |  | 0 | 0 | 
Cc1csc(-c2nc(COc3c4cc(CC(=O)O)cc3Cc3cc(CC(=O)O)cc(c3O)Cc3cc(CC(=O)O)cc(c3OCc3csc(-c5nc(C)cs5)n3)Cc3cc(CC(=O)O)cc(c3O)C4)cs2)n1 | > 50 |  |  | 
Cc1csc(-c2nc(COc3c4cc(CP(=O)(O)O)cc3Cc3cc(CP(=O)(O)O)cc(c3O)Cc3cc(CP(=O)(O)O)cc(c3OCc3csc(-c5nc(C)cs5)n3)Cc3cc(CP(=O)(O)O)cc(c3O)C4)cs2)n1 | 50 (≈ 59.5 µg/mL) |  |  | 
O=C(O)c1cn(C2CC2)c2cc(N3CCNCC3)c(F)cc2c1=O [CIPROFLOXACIN] | 2.5 (≈ 0.828 µg/mL) |  |  | 
c1ccc(-c2ccccn2)nc1 [DIPYRIDYL] | 160 (≈ 25 µg/mL) |  |  | 
CC[C@@H](CO)NCCN[C@@H](CC)CO [ETHAMBUTOL] | 9.8 (≈ 2 µg/mL) |  | 65 | 
CCc1cc(C(N)=S)ccn1 [ETHIONAMIDE] | 9 (≈ 1.5 µg/mL) |  |  | 
NNC(=O)c1ccncc1 [ISONIAZID] | 0.6 (≈ 0.0823 µg/mL) |  |  | 
CO[C@H]1/C=C/O[C@@]2(C)Oc3c(C)c(O)c4c(O)c(c(/C=N/N5CCN(C)CC5)c(O)c4c3C2=O)NC(=O)/C(C)=C\C=C\[C@H](C)[C@H](O)[C@@H](C)[C@@H](O)[C@@H](C)[C@H](OC(C)=O)[C@@H]1C [RIFAMPIN] | 0.24 (≈ 0.198 µg/mL) |  |  | 
CN[C@@H]1[C@H](O[C@H]2[C@H](O[C@H]3[C@H](O)[C@@H](O)[C@H](N=C(N)N)[C@@H](O)[C@@H]3N=C(N)N)O[C@@H](C)[C@]2(O)C=O)O[C@@H](CO)[C@H](O)[C@H]1O [STREPTOMYCIN] | 0.7 (≈ 0.407 µg/mL) |  |  | 
